Assay results: ChEMBL document CHEMBL1142736, “Synthesis of novel diarylpyrimidine analogues and their antiviral activity against human immunodeficiency virus type 1” (J Med Chem, 2005)

Assays:
[1] = system: Human immunodeficiency virus 1; assay: Effective concentration against human immunodeficiency virus type 1 mutated at 100I; type: functional, organism-based
[2] = system: Human immunodeficiency virus 1; assay: Effective concentration against human immunodeficiency virus type 1 mutated at 227L+106A; type: functional, organism-based
[3] = system: Human immunodeficiency virus 1; assay: Ratio of CC50 and EC50 against wild type human immunodeficiency virus type 1 LAI strain; type: functional
[4] = system: Human immunodeficiency virus 1; assay: Effective concentration for the inhibition of wild type human immunodeficiency virus type 1 LAI strain; type: functional, organism-based
[5] = system: Human immunodeficiency virus 1; assay: Effective concentration against human immunodeficiency virus type 1 mutated at 227C; type: functional, organism-based
[6] = Cytotoxic concentration against wild type human immunodeficiency virus type 1 […] strain; conditions: Human immunodeficiency virus 1
How it was run: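 MT-4 cells, 30,000 cells/well, were mock-infected (virus at 200-250 CCID50/well for the infected wells) and exposed to a range of compound concentrations. Plates were held at 37 °C with 5% CO2.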

[7] = system: Human immunodeficiency virus 1; assay: Effective concentration against human immunodeficiency virus type 1 mutated at 188L; type: functional, organism-based
[8] = system: Human immunodeficiency virus 1; assay: Effective concentration against human immunodeficiency virus type 1 mutated at 103N; type: functional, organism-based
[9] = system: Human immunodeficiency virus 1; assay: Effective concentration against human immunodeficiency virus type 1 mutated at 181C; type: functional, organism-based
[10] = system: Human immunodeficiency virus 1; assay: Effective concentration against human immunodeficiency virus type 1 mutated at 103N+181C; type: functional, organism-based
[11] = system: Human immunodeficiency virus 1; assay: Effective concentration against human immunodeficiency virus type 1 mutated at 100I+103N; type: functional, organism-based
[12] = system: Human immunodeficiency virus 1; assay: Effective concentration against human immunodeficiency virus type 1 mutated at 103N+181C; ND:Not determined; type: functional, organism-based

SMILES	EC50 [1] [nM]	EC50 [2] [nM]	Selectivity index [3]	EC50 [4] [nM]	EC50 [5] [nM]	CC50 [6] [nM]	EC50 [7] [nM]	EC50 [8] [nM]	EC50 [9] [nM]	EC50 [10] [nM]	EC50 [11] [nM]	EC50 [12] [nM]
Cc1cc(/C=C(/C#N)CC#N)cc(C)c1Nc1ccnc(Nc2ccc(C#N)cc2)n1	31.6	25.1	5012	0.4	12.5	2000	31.6	6.31	6.31			
Cc1cc(/C=C\C#N)cc(C)c1Nc1ccnc(Nc2ccc(C#N)cc2)n1	6.3	4		0.6	4	30000	31	1.6	5	39.8	794	
C/C(C#N)=C\c1cc(C)c(Nc2ccnc(Nc3ccc(C#N)cc3)n2)c(C)c1	0.6	4	25000	0.8	2.51	20000	3.16	0.6	1.6	2	7.95	
Cc1cc(/C(Cl)=C/C#N)cc(C)c1Nc1ccnc(Nc2ccc(C#N)cc2)n1	2.51	7.95	7500	4	31.6	30000	7.95	2	6.31	6.31	31.6	
C/C(C#N)=C/c1cc(C)c(Nc2ccnc(Nc3ccc(C#N)cc3)n2)c(C)c1	31.6	5	3750	0.8	5	3000	31.6	1	4	20	> 10000	
Cc1cc(/C=C/CC#N)cc(C)c1Nc1ccnc(Nc2ccc(C#N)cc2)n1	40	50	10000	1	40	10000	20	2.51	31.6	1	251	
Cc1cc(CC(C)C#N)cc(C)c1Nc1ccnc(Nc2ccc(C#N)cc2)n1 (stereo not drawn)	1	3.16	1578	0.63	6.31	1000	50	0.63	2	5	12.5	
Cc1cc(-c2ccc(C#N)o2)cc(C)c1Nc1ccnc(Nc2ccc(C#N)cc2)n1	31.6	31.6	3162	4	31.6	10000	31.6	7.95	40		500	
Cc1cc(COCCC#N)cc(C)c1Nc1ccnc(Nc2ccc(C#N)cc2)n1	25.1	125	15873	0.63	10	10000	40	3.16	31.6			
Cc1cc(CC#N)cc(C)c1Nc1ccnc(Nc2ccc(C#N)cc2)n1	40	125	12589	0.8	10	10000	25.1	7.95	25.1			
Cc1cc(CCC#N)cc(C)c1Nc1ccnc(Nc2ccc(C#N)cc2)n1	7.95	4	4782	0.63	4	3000	20	0.4	12.5	2.51	31.6	
C/C(=C\C#N)c1cc(C)c(Nc2ccnc(Nc3ccc(C#N)cc3)n2)c(C)c1	0.8	5	30000	1	5	30000	4	1	2.51	2.51	2.51	
Cc1cc(C#N)cc(C)c1Nc1ccnc(Nc2ccc(C#N)cc2)n1	31	12.6	12500	0.4	100	5000	7.9	2	6.3	31	1000	
CC(C)Nc1cccnc1N1CCN(C(=O)c2cc3cc(NS(C)(=O)=O)ccc3[nH]2)CC1 [DELAVIRDINE]	2510		>300	63.1		> 20000	1260	2510	2000			20000
O=C1Nc2ccc(Cl)cc2[C@@](C#CC2CC2)(C(F)(F)F)O1 [EFAVIRENZ]	40				160	10000	160	40	2	40	> 10000	
Cc1ccnc2c1NC(=O)c1cccnc1N2C1CC1 [NEVIRAPINE]	316		>500	39.8		20000	> 10000	6310	10000	> 10000		
Cc1cc(/C=C/C#N)cc(C)c1Nc1ccnc(Nc2ccc(C#N)cc2)n1 [RILPIVIRINE]	0.4	1			2	30000	2	0.3	1.26	1	7.95	
